In ChEMBL document CHEMBL1955770, “Inhibition of S/G2 phase CDK4 reduces mitotic fidelity” (J Biol Chem, 2006):

Experiments:
[1] = biological target: Fibroblast growth factor receptor 1 (Homo sapiens) (UniProt P11362); experiment: Inhibition of FGFR1 at 1 uM
[2] = biological target: Ribosomal protein S6 kinase alpha-2 (Homo sapiens) (UniProt Q15349); experiment: Inhibition of RPS6KA2 Kin.Dom. 1 at 1 uM
[3] = biological target: Receptor tyrosine-protein kinase erbB-4 (Homo sapiens) (UniProt Q15303); experiment: Inhibition of ERBB4 at 1 uM
[4] = biological target: Angiopoietin-1 receptor (Homo sapiens) (UniProt Q02763); experiment: Inhibition of TIE2 at 1 uM
[5] = biological target: Dual specificity protein kinase CLK2 (Homo sapiens) (UniProt P49760); experiment: Inhibition of CLK2 at 1 uM
[6] = biological target: STE20-like serine/threonine-protein kinase (Homo sapiens) (UniProt Q9H2G2); experiment: Inhibition of SLK at 1 uM
[7] = biological target: Serine/threonine-protein kinase 3 (Homo sapiens) (UniProt Q13188); experiment: Inhibition of STK3 at 1 uM
[8] = biological target: Tyrosine-protein kinase Lyn (Homo sapiens) (UniProt P07948); experiment: Inhibition of LYN at 1 uM
[9] = biological target: Serine/threonine-protein kinase PAK 5 (Homo sapiens) (UniProt Q9P286); experiment: Inhibition of PAK7/PAK5 at 1 uM
[10] = biological target: Ephrin type-A receptor 7 (Homo sapiens) (UniProt Q15375); experiment: Inhibition of EPHA7 at 1 uM
[11] = biological target: 3-phosphoinositide-dependent protein kinase 1 (Homo sapiens) (UniProt O15530); experiment: Inhibition of PDPK1 at 1 uM
[12] = biological target: Protein-tyrosine kinase 2-beta (Homo sapiens) (UniProt Q14289); experiment: Inhibition of PTK2B at 1 uM
[13] = biological target: Tyrosine-protein kinase CSK (Homo sapiens) (UniProt P41240); experiment: Inhibition of CSK at 1 uM
[14] = biological target: Ephrin type-A receptor 4 (Homo sapiens) (UniProt P54764); experiment: Inhibition of EPHA4 at 1 uM
[15] = biological target: Tyrosine-protein kinase JAK2 (Homo sapiens) (UniProt O60674); experiment: Inhibition of JAK2(Kin.Dom.2) at 1 uM
[16] = biological target: Dual specificity protein kinase CLK4 (Homo sapiens) (UniProt Q9HAZ1); experiment: Inhibition of CLK4 at 1 uM
[17] = biological target: Aurora kinase C (Homo sapiens) (UniProt Q9UQB9); experiment: Inhibition of AURKC at 1 uM
How it was run: (§1)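 Competition binding screen across a kinase panel with compound at 1 μM. Read-out is % competition. Kinases not hit at this concentration were scored '<50'. No Kd was determined for hits.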

HCT-116 = experiment: Cell cycle arrest in Rb-competent human HCT116 cells assessed as reduction in S phase after 24 hrs using BrdUrd staining by FACS analysis; format: functional, cell-based; settings: HCT-116, 24 h
How it was run: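 Asynchronous HCT-116 cells treated 24 h with increasing inhibitor doses, then given a 30-min BrdUrd pulse before harvest. Percentage of BrdUrd-positive cells measured by FACS; IC50 taken as the dose reducing S phase to 50% of control.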

[18] = biological target: Ephrin type-A receptor 2 (Homo sapiens) (UniProt P29317); experiment: Inhibition of EPHA2 at 1 uM
[19] = biological target: Mitogen-activated protein kinase 11 (Homo sapiens) (UniProt Q15759); experiment: Inhibition of p38-beta at 1 uM
[20] = biological target: Serine/threonine-protein kinase 4 (Homo sapiens) (UniProt Q13043); experiment: Inhibition of STK4 at 1 uM
[21] = biological target: Serine/threonine-protein kinase MARK2 (Homo sapiens) (UniProt Q7KZI7); experiment: Inhibition of MARK2 at 1 uM
[22] = biological target: Cyclin-dependent kinase 5 (Homo sapiens) (UniProt Q00535); experiment: Inhibition of CDK5 at 1 uM
[23] = biological target: Ephrin type-B receptor 1 (Homo sapiens) (UniProt P54762); experiment: Inhibition of EPHB1 at 1 uM
[24] = biological target: AP2-associated protein kinase 1 (Homo sapiens) (UniProt Q2M2I8); experiment: Inhibition of AAK1 at 1 uM
[25] = biological target: Tyrosine-protein kinase SYK (Homo sapiens) (UniProt P43405); experiment: Inhibition of SYK at 1 uM
[26] = biological target: Casein kinase II subunit alpha (Homo sapiens) (UniProt P68400); experiment: Inhibition of CSNK2A1 at 1 uM
[27] = biological target: Platelet-derived growth factor receptor beta (Homo sapiens) (UniProt P09619); experiment: Inhibition of PDGFRB at 1 uM
[28] = biological target: Calcium/calmodulin-dependent protein kinase type II subunit delta (Homo sapiens) (UniProt Q13557); experiment: Inhibition of CAMK2D at 1 uM; how it was run: as §1
Insulin receptor = Insulin receptor (Homo sapiens, UniProt P06213); experiment: Inhibition of INSR at 1 uM
[29] = biological target: Epidermal growth factor receptor (Homo sapiens) (UniProt P00533); experiment: Inhibition of EGFR at 1 uM
[30] = biological target: Tyrosine-protein kinase Blk (Homo sapiens) (UniProt P51451); experiment: Inhibition of BLK at 1 uM; how it was run: as §1
[31] = biological target: Focal adhesion kinase 1 (Homo sapiens) (UniProt Q05397); experiment: Inhibition of PTK2 at 1 uM
[32] = biological target: TRAF2 and NCK-interacting protein kinase (Homo sapiens) (UniProt Q9UKE5); experiment: Inhibition of TNIK at 1 uM
[33] = biological target: Mitogen-activated protein kinase 14 (Homo sapiens) (UniProt Q16539); experiment: Inhibition of p38-alpha at 1 uM
[34] = biological target: Calcium/calmodulin-dependent protein kinase type II subunit gamma (Homo sapiens) (UniProt Q13555); experiment: Inhibition of CAMK2G at 1 uM
How it was run: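 Competition binding screen against a kinase panel, compound tested at a single concentration of 1 μM. Read-out is % competition, where higher scores mark stronger hits. Kinases not hit in the primary screen are reported as '<50'. No Kd values were determined.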

[35] = biological target: Calcium/calmodulin-dependent protein kinase type II subunit beta (Homo sapiens) (UniProt Q13554); experiment: Inhibition of CAMK2B at 1 uM; how it was run: as §1
[36] = biological target: Tyrosine-protein kinase Fgr (Homo sapiens) (UniProt P09769); experiment: Inhibition of FGR at 1 uM
[37] = biological target: Cyclin-G-associated kinase (Homo sapiens) (UniProt O14976); experiment: Inhibition of GAK at 1 uM
[38] = biological target: Casein kinase I isoform epsilon (Homo sapiens) (UniProt P49674); experiment: Inhibition of CSNK1E at 1 uM
[39] = biological target: Mitogen-activated protein kinase 10 (Homo sapiens) (UniProt P53779); experiment: Inhibition of JNK3 at 1 uM
[40] = biological target: Death-associated protein kinase 3 (Homo sapiens) (UniProt O43293); experiment: Inhibition of DAPK3 at 1 uM
[41] = biological target: Mitogen-activated protein kinase kinase kinase kinase 5 (Homo sapiens) (UniProt Q9Y4K4); experiment: Inhibition of MAP4K5 at 1 uM
[42] = biological target: Calcium/calmodulin-dependent protein kinase type 1 (Homo sapiens) (UniProt Q14012); experiment: Inhibition of CAMK1 at 1 uM; how it was run: as §1

Chain of Serine/threonine-protein kinase MARK2 (Homo sapiens) (Q7KZI7 whole entry): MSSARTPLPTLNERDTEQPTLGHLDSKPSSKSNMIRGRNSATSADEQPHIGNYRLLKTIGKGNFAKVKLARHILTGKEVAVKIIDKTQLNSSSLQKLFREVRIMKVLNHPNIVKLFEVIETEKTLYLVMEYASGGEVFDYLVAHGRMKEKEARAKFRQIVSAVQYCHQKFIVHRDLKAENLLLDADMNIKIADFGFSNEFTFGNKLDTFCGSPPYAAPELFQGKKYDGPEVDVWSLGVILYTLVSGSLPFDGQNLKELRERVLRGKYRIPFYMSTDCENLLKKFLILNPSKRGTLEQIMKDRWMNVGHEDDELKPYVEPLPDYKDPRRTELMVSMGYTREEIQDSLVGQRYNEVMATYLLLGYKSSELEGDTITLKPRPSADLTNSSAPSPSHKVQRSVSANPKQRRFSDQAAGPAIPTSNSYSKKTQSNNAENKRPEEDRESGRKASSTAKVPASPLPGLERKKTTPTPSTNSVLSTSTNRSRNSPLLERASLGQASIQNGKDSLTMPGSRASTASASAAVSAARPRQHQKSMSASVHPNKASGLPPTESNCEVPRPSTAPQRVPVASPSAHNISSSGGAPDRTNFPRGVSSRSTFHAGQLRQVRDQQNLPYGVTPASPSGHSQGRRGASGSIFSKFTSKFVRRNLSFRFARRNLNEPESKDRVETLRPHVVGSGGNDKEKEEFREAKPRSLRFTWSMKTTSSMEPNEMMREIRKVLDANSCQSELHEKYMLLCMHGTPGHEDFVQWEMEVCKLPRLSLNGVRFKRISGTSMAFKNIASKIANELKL
Chain of 3-phosphoinositide-dependent protein kinase 1 (Homo sapiens) (O15530 whole entry): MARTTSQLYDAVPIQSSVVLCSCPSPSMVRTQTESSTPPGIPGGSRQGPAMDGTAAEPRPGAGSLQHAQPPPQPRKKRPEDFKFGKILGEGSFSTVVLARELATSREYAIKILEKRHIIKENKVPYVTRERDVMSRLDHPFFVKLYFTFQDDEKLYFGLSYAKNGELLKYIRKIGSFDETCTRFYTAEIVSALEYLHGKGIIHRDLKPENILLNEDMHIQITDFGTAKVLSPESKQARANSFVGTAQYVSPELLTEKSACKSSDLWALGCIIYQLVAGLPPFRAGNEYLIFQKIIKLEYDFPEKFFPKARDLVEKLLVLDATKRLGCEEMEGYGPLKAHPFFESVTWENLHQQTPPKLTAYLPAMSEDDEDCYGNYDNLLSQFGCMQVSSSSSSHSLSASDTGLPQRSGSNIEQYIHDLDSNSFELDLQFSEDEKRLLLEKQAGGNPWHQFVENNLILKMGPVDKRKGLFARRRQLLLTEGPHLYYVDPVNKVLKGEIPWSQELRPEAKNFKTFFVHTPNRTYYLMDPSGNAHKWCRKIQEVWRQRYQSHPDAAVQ
Chain of Fibroblast growth factor receptor 1 (Homo sapiens) (P11362 22-822 limits assumed): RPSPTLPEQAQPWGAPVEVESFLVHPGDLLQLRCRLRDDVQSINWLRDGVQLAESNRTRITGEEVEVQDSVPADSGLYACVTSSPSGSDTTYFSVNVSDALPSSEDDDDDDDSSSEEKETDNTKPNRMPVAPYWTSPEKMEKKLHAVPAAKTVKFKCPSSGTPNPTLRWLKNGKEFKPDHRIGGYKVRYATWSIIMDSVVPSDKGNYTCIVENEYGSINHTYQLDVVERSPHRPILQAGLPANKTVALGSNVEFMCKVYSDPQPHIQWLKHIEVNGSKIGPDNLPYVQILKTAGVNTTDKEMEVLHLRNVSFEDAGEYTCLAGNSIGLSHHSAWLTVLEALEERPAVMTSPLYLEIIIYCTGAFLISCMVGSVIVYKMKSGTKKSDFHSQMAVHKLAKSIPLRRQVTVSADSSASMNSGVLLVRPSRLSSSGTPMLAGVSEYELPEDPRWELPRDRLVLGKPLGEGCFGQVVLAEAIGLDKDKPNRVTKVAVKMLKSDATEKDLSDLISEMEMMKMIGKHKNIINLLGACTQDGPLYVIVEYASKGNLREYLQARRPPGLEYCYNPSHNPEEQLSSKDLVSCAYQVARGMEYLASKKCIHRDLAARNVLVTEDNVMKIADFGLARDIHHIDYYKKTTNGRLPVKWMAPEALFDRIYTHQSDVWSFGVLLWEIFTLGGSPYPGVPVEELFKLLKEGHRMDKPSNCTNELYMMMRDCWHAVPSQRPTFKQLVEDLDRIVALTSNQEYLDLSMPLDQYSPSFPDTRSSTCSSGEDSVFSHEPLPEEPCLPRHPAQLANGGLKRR
Chain of Mitogen-activated protein kinase kinase kinase kinase 5 (Homo sapiens) (Q9Y4K4 whole entry, looked up): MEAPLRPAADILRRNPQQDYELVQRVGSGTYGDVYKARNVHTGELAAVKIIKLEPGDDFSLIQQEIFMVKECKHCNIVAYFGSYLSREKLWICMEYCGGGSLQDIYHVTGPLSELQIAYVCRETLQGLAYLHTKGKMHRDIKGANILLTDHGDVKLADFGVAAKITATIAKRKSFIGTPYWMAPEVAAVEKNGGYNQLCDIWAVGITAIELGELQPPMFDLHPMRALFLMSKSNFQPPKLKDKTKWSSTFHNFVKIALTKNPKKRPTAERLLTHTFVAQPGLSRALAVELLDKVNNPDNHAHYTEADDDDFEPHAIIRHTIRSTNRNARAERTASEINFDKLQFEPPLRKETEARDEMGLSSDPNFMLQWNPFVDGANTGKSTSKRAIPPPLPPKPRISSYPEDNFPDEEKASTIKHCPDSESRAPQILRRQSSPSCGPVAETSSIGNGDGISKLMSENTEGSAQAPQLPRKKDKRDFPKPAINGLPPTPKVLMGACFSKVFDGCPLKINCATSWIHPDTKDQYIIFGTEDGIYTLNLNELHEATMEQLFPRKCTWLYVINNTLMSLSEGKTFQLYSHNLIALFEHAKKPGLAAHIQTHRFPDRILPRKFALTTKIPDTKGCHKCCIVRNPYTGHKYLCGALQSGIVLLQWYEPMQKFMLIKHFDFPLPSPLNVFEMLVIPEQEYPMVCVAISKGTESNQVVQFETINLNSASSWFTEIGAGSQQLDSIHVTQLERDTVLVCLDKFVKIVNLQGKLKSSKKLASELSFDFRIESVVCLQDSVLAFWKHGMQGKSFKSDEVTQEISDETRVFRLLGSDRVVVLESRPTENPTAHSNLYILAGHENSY
Chain of Casein kinase II subunit alpha (Homo sapiens) (P68400 whole entry, looked up): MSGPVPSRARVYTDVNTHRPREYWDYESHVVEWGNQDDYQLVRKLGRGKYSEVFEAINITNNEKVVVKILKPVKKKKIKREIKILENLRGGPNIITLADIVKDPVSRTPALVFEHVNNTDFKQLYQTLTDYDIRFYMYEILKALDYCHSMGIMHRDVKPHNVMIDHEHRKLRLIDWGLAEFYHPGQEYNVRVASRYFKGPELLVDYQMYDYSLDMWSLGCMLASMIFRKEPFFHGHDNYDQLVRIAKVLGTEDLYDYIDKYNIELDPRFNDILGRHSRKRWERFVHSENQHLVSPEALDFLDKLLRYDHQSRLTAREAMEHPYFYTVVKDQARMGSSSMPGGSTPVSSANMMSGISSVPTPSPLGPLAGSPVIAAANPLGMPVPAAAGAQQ
Chain of STE20-like serine/threonine-protein kinase (Homo sapiens) (Q9H2G2 whole entry, looked up): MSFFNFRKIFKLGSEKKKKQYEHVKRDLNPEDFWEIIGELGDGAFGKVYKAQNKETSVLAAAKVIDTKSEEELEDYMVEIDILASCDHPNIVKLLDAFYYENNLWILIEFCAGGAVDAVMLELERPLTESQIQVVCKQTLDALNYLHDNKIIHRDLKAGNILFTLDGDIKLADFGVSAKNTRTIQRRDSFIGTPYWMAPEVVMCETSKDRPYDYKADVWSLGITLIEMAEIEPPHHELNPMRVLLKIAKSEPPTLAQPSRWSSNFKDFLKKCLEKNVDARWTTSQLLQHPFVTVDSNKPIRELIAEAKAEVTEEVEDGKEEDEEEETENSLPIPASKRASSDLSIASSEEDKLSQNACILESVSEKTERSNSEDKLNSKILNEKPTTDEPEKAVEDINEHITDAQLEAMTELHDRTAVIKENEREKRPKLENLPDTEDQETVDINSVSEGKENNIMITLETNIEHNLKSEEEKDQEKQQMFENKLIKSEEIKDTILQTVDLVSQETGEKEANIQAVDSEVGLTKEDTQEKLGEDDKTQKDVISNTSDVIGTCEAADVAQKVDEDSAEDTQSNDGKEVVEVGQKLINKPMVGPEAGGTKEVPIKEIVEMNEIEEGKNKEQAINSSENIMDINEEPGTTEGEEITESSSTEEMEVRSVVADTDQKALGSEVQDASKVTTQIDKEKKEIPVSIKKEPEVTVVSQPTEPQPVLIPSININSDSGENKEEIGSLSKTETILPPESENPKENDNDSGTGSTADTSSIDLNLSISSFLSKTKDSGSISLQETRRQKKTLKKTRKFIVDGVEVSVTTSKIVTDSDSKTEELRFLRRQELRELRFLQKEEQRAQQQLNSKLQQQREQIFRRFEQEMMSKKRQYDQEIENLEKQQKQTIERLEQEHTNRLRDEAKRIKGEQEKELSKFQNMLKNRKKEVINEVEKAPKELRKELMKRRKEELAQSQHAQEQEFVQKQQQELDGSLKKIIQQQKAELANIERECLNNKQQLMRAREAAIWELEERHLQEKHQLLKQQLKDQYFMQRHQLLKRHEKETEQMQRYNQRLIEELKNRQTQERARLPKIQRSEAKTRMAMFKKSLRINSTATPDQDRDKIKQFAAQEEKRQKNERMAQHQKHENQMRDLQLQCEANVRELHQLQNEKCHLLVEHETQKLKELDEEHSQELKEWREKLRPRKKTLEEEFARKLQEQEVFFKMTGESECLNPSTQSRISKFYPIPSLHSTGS
Chain of Mitogen-activated protein kinase 14 (Homo sapiens) (Q16539 whole entry): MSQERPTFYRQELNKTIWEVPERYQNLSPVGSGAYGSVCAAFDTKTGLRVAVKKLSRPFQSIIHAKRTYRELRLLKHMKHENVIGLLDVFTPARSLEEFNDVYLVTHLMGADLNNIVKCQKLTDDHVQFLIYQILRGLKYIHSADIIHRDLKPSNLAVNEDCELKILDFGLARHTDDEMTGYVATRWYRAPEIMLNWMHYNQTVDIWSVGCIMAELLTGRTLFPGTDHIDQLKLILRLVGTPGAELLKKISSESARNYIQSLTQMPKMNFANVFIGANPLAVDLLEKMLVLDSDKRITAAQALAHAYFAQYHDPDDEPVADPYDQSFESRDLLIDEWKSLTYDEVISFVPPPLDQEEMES

CN1CCN(c2ccc(Nc3nc(N)c(C(=O)c4ccc5c(c4)OCCO5)s3)cc2)CC1
inhibition [1]: < 50%
inhibition [2]: < 50%
inhibition [3]: < 50%
inhibition [4]: < 50%
inhibition [5]: 100%
inhibition [6]: 99%
inhibition [7]: < 50%
inhibition [8]: < 50%
inhibition [9]: < 50%
inhibition [10]: < 50%
inhibition [11]: < 50%
inhibition [12]: < 50%
inhibition [13]: < 50%
inhibition [14]: < 50%
inhibition [15]: < 50%
inhibition [16]: 97%
inhibition [17]: < 50%
IC50 (HCT-116): 3.9 µM
IC90 (HCT-116): 6.1 µM
inhibition [18]: < 50%
inhibition [19]: < 50%
inhibition [20]: < 50%
inhibition [21]: < 50%
inhibition [22]: < 50%
inhibition [23]: < 50%
inhibition [24]: 84%
inhibition [25]: < 50%
inhibition [26]: < 50%
inhibition [27]: < 50%
inhibition [28]: < 50%
inhibition (Insulin receptor): < 50%
inhibition [29]: < 50%
inhibition [30]: < 50%
inhibition [31]: < 50%
inhibition [32]: < 50%
inhibition [33]: < 50%
inhibition [34]: < 50%
inhibition [35]: < 50%
inhibition [36]: < 50%
inhibition [37]: 100%
inhibition [38]: < 50%
inhibition [39]: 66%
inhibition [40]: < 50%
inhibition [41]: < 50%
inhibition [42]: < 50%
